1 molecule from ChEMBL document CHEMBL5260803, “Discovery of Novel, Orally Bioavailable β-Amino Acid Azaindole Inhibitors of Influenza PB2” (ACS Med Chem Lett, 2017) can be followed below.

Format in all cases: functional, organism-based
For experiment [1], the system named is Influenza A virus. Kind of experiment: Antiviral activity against oseltamivir resistant Influenza A virus A/Georgia/20/2006 (H1N1) infected in MDCK cells incubated for 72 hrs by cell protection assay. In a few lines:
(§1)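 MDCK cells incubated with test compound and influenza A virus for 72 h. EC50 is the concentration giving 50% cell protection, reported as the mean of N=3. Oseltamivir resistant or sensitive status was assigned by externally validated phenotypic or genetic analysis.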

Experiment [2] deals with Influenza A virus. Briefly: Antiviral activity against oseltamivir resistant Influenza A virus A/Texas/12/2007 (H3N2) infected in MDCK cells incubated for 72 hrs by cell protection assay. The method in brief: as §1
In experiment [3] the test system is Influenza A virus. Kind of experiment: Antiviral activity against oseltamivir resistant Influenza A virus A/Texas/48/2009 (H1N1) infected in MDCK cells incubated for 72 hrs by cell protection assay. The method in brief: as §1

For orientation: EC50 means the concentration giving half of the maximal effect. Lower therefore signals higher potency in that assay. Consider `CC(C)(C)[C@@H](CC(=O)O)Nc1nc(-c2c[nH]c3ncc(F)cc23)ncc1F`, for which the EC50 was 2 nM in experiment [1], 30 nM in experiment [2] and 2 nM in experiment [3].
